Laboratory results reported in publication PMC6594083 (Diabetes, Obesity & Metabolism, 2019).

Tested on: Japanese patients with type 1 diabetes mellitus
Assay: Safety: treatment-emergent adverse events incl. hypoglycaemia
Assay type: in vivo, human (Japanese patients)
Method in brief: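 Self-monitored blood glucose was checked four times daily, before each meal and at bedtime. A value ≤70 mg/dL (≤3.89 mmol/L) was recorded as a hypoglycaemia adverse event. Adverse events were coded by MedDRA version 18.0 in all dosed patients.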

OC[C@H]1O[C@@H](c2ccc(F)c(Cc3cc4ccccc4s3)c2)[C@H](O)[C@@H](O)[C@@H]1O [ipragliflozin]
Hypoglycaemia, Mild, number of events (50 mg/day (n = 12)): 141 events | Hypoglycaemia, Moderate (50 mg/day (n = 12)): 1 (8.3) patients (%) | Hypoglycaemia, Moderate, number of events (50 mg/day (n = 12)): 3 events | Hypoglycaemia, Probable symptomatic (50 mg/day (n = 12)): 3 (25.0) patients (%) | Hypoglycaemia, Probable symptomatic, number of events (50 mg/day (n = 12)): 3 events | Hypoglycaemia, Relative (50 mg/day (n = 12)): 4 (33.3) patients (%) | Hypoglycaemia, Relative, number of events (50 mg/day (n = 12)): 11 events | Hypoglycaemia, Serious (50 mg/day (n = 12)): 0 patients (%) | Hypoglycaemia, Severe (50 mg/day (n = 12)): 0 patients (%) | TEAE Beta 2 microglobulin increased (50 mg/day (n = 12)): 0 patients (%) | TEAE Blood bilirubin increased (50 mg/day (n = 12)): 0 patients (%) | TEAE Blood ketone body increased (50 mg/day (n = 12)): 1 (8.3) patients (%) | TEAE Constipation (50 mg/day (n = 12)): 1 (8.3) patients (%) | TEAE Decreased appetite (50 mg/day (n = 12)): 1 (8.3) patients (%) | TEAE Gastroenteritis (50 mg/day (n = 12)): 0 patients (%) | TEAE Headache (50 mg/day (n = 12)): 0 patients (%) | TEAE Hemorrhoidal hemorrhage (50 mg/day (n = 12)): 0 patients (%) | TEAE Hyperglycaemia (50 mg/day (n = 12)): 1 (8.3) patients (%) | TEAE Hypoglycaemia (50 mg/day (n = 12)): 12 (100.0) patients (%) | TEAE Hypoglycaemia, number of events (50 mg/day (n = 12)): 144 events | TEAE Nasopharyngitis (50 mg/day (n = 12)): 1 (8.3) patients (%) | TEAE Overall (50 mg/day (n = 12)): 12 (100.0) patients (%) | TEAE Papule (50 mg/day (n = 12)): 1 (8.3) patients (%) | TEAE Pollakiuria (50 mg/day (n = 12)): 1 (8.3) patients (%) | TEAE Pyrexia (50 mg/day (n = 12)): 1 (8.3) patients (%) | TEAE Upper respiratory tract infection (50 mg/day (n = 12)): 0 patients (%) | TEAE Urine ketone body present (50 mg/day (n = 12)): 1 (8.3) patients (%) | TEAE Vomiting (50 mg/day (n = 12)): 1 (8.3) patients (%) | Hypoglycaemia, Asymptomatic (100 mg/day (n = 10)): 9 (90.0) patients (%) | Hypoglycaemia, Asymptomatic, number of events (100 mg/day (n = 10)): 60 events | Hypoglycaemia, Documented symptomatic (100 mg/day (n = 10)): 7 (70.0) patients (%) | Hypoglycaemia, Documented symptomatic, number of events (100 mg/day (n = 10)): 25 events | Hypoglycaemia, Drug‐related (100 mg/day (n = 10)): 9 (90.0) patients (%) | Hypoglycaemia, Drug‐related, number of events (100 mg/day (n = 10)): 77 events | Hypoglycaemia, Major (100 mg/day (n = 10)): 0 patients (%) | Hypoglycaemia, Mild, number of events (100 mg/day (n = 10)): 85 events | Hypoglycaemia, Moderate (100 mg/day (n = 10)): 0 patients (%) | Hypoglycaemia, Probable symptomatic (100 mg/day (n = 10)): 0 patients (%) | Hypoglycaemia, Relative (100 mg/day (n = 10)): 0 patients (%) | Hypoglycaemia, Serious (100 mg/day (n = 10)): 0 patients (%) | Hypoglycaemia, Severe (100 mg/day (n = 10)): 0 patients (%) | TEAE Beta 2 microglobulin increased (100 mg/day (n = 10)): 0 patients (%) | TEAE Blood bilirubin increased (100 mg/day (n = 10)): 0 patients (%) | TEAE Blood ketone body increased (100 mg/day (n = 10)): 2 (20.0) patients (%) | TEAE Constipation (100 mg/day (n = 10)): 0 patients (%) | TEAE Decreased appetite (100 mg/day (n = 10)): 0 patients (%) | TEAE Gastroenteritis (100 mg/day (n = 10)): 0 patients (%) | TEAE Headache (100 mg/day (n = 10)): 0 patients (%) | TEAE Hemorrhoidal hemorrhage (100 mg/day (n = 10)): 0 patients (%) | TEAE Hyperglycaemia (100 mg/day (n = 10)): 0 patients (%) | TEAE Hypoglycaemia (100 mg/day (n = 10)): 9 (90.0) patients (%) | TEAE Hypoglycaemia, number of events (100 mg/day (n = 10)): 85 events | TEAE Nasopharyngitis (100 mg/day (n = 10)): 0 patients (%) | TEAE Overall (100 mg/day (n = 10)): 9 (90.0) patients (%) | TEAE Papule (100 mg/day (n = 10)): 0 patients (%) | TEAE Pollakiuria (100 mg/day (n = 10)): 0 patients (%) | TEAE Pyrexia (100 mg/day (n = 10)): 0 patients (%) | TEAE Upper respiratory tract infection (100 mg/day (n = 10)): 1 (10.0) patients (%) | TEAE Urine ketone body present (100 mg/day (n = 10)): 1 (10.0) patients (%) | TEAE Vomiting (100 mg/day (n = 10)): 0 patients (%) | Deaths, serious TEAEs, TEAEs leading to discontinuation (25, 50, 100 mg/day for 14 days): no deaths, other serious TEAEs, or TEAEs leading to discontinuation | Ketoacidosis (25, 50, 100 mg/day for 14 days): no ketoacidosis was observed
